Measurements taken from ChEMBL document CHEMBL1139975, “Cyclic benzamidines as orally efficacious NR2B-selective NMDA receptor antagonists” (Bioorg Med Chem Lett, 2007).

Key:
[1] = target: T1, Glutamate receptor ionotropic, NMDA 2B (Homo sapiens, UniProt Q05586+Q13224); assay: Antagonist activity at NMDA NR2B receptor assessed as calcium flux; format: functional
[2] = target: T1, Glutamate receptor ionotropic, NMDA 2B; assay: Binding affinity to NMDA NR2B receptor
Rattus norvegicus = assay: Reduction in hyperalgesic response in po dosed carrageenan-induced hyperalgesia rat model; format: functional
Procedure, shortened: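 Carrageenan was used to induce hyperalgesia in rats, and test compound was given orally. Behavioral responses to noxious stimuli were scored, and the hyperalgesic response was expressed as % reduction versus control. ED50 was derived from oral dosing.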

[3] = Oral bioavailability in rat at 10 mg/kg; format: ADME, organism-based; conditions: in vivo
Procedure, shortened: (§1)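 Rats were dosed 2 mg/kg iv and 10 mg/kg po in separate arms. Plasma Cmax, plasma half-life, clearance and oral bioavailability were derived from these two dosings.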

[4] = Half life in rat at 2 mg/kg, iv and 10 mg/kg, po; format: ADME, organism-based; conditions: in vivo; procedure, shortened: as §1
[5] = Clearance in rat at 2 mg/kg, iv and 10 mg/kg, po; format: ADME, organism-based; conditions: in vivo; procedure, shortened: as §1
[6] = Cmax in rat at 2 mg/kg, iv and 10 mg/kg, po; format: ADME, organism-based; conditions: in vivo; procedure, shortened: as §1

T1 sequence (Q13224 whole entry, one chain of several): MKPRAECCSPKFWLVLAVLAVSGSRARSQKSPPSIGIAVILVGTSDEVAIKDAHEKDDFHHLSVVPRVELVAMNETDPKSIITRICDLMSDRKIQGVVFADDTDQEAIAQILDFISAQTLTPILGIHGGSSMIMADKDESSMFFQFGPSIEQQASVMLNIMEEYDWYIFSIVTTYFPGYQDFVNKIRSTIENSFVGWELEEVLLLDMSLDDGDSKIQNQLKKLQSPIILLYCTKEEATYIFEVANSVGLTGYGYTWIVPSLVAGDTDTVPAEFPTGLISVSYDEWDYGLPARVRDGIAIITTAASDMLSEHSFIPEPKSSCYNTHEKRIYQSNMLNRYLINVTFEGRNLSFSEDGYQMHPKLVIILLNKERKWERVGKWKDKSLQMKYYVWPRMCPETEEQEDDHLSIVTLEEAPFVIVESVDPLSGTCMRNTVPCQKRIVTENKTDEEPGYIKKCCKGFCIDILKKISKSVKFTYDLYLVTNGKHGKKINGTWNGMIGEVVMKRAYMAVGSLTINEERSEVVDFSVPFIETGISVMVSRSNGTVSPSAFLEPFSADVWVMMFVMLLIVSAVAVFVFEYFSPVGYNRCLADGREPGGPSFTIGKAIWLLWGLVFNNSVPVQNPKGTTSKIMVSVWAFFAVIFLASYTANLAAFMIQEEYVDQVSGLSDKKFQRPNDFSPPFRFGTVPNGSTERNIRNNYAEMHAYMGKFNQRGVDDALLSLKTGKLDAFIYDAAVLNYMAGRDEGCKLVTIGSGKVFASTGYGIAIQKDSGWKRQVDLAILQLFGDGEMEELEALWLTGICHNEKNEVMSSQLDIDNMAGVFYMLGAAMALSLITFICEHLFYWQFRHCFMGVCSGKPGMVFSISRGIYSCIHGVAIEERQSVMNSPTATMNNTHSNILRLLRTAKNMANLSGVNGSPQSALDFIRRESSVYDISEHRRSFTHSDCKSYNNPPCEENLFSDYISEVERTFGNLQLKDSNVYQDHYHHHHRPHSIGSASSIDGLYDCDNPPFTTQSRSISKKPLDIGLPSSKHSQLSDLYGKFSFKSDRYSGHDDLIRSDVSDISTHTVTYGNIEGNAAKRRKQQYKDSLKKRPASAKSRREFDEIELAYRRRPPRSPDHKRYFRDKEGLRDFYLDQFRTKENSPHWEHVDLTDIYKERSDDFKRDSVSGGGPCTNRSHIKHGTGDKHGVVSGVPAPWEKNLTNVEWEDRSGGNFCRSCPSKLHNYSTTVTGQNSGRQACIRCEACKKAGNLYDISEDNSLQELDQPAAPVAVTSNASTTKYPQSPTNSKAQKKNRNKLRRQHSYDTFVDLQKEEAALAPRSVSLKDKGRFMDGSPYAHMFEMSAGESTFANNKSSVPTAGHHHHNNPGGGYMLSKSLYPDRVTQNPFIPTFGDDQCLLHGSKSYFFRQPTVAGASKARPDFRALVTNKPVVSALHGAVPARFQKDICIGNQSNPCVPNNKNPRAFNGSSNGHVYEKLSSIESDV

Compound	IC50 [1]	Ki [2]	further results
FC(F)(F)Oc1ccc(C2=NC(c3cc(Cl)cc(Cl)c3)CN2)cc1Cl (configuration not stated)	3670 nM	223 nM	
FC(F)(F)Oc1ccc(C2=NCC(c3ccccc3C(F)(F)F)N2)cc1Cl (configuration not stated)	1270 nM	353 nM	
FC(F)(F)Oc1ccc(C2=NCC(c3ccccc3OC(F)(F)F)N2)cc1Cl (configuration not stated)	3480 nM	505 nM	
COc1ccccc1CN1Cc2cc(OC(F)(F)F)ccc2C1=N	5.9 nM	3.6 nM	ED50 (Rattus norvegicus): 20 mg/kg; bioavailability [3]: 5%; half-life [4]: 2 h; clearance [5]: 66 mL/min/kg; Cmax [6]: 215 nM
OC1CN=C(c2ccc(OC(F)(F)F)cc2)NC1c1ccccc1 (configuration not stated)		7350 nM	
FC(F)(F)Oc1ccc(C2=NC(c3cccc(Cl)c3)CN2)cc1 (configuration not stated)	1980 nM	296 nM	
N=C1c2ccc(OC(F)(F)F)cc2CN1Cc1cccc(Cl)c1	49 nM	8 nM	
FC(F)(F)Oc1ccc(C2=NCCCC(c3ccccc3)N2)cc1 (configuration not stated)		4200 nM	
N=C1c2ccc(OC(F)(F)F)cc2CN1Cc1cccc2ccoc12	12 nM	2.2 nM	
COc1ccccc1C1CN=C(c2ccc(OC(F)(F)F)c(Cl)c2)N1 (configuration not stated)	108 nM	75 nM	
FC(F)(F)Oc1ccc(C2=NC(c3cccc(Cl)c3)CN2)cc1Cl (configuration not stated)	266 nM	66 nM	
Cc1cc(C)cc(CN2Cc3cc(OC(F)(F)F)ccc3C2=N)c1	39 nM	2 nM	
